Test results from paper PMC4364388 (Biochimica et biophysica acta, 2015).
Values after ≈ are worked out from the molar mass of the structure shown. Values joined by “and” are separate entries in the source; they are usually repeats but may differ in a detail not shown here. Equal values may be shown once. Read-outs that look alike come from different tables or passages of the source.

Experiments:
[1] = tested on: rats; conditions: listed as DMTU; cited from earlier work
[2] = Water solubility; assay type: physicochemical
[3] = biological target: T1, rat UT-B (Rattus norvegicus, UniProt P97689); test: UT-B inhibition, erythrocyte lysis assay; assay type: cell-based; conditions: for IC50: 15 min incubation
T1 sequence (P97689 1-384): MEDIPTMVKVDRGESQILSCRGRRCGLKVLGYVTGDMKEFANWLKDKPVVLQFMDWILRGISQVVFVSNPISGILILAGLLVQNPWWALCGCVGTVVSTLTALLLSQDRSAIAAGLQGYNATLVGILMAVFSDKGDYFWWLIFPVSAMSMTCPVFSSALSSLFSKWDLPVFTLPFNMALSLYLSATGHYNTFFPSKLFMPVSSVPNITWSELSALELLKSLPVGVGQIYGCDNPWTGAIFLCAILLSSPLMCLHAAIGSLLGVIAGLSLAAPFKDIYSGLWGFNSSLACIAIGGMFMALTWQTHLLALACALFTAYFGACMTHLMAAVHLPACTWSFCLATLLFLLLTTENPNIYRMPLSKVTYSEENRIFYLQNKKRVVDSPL

[4] = biological target: T1, rat UT-B; conditions: read-out: UT-B IC50; earlier finding; cited from earlier work
[5] = biological target: T2, rat UT-A1 (Rattus norvegicus, UniProt Q62668); conditions: read-out: UT-A1 IC50; earlier finding; cited from earlier work
T2 sequence (Q62668 1-929): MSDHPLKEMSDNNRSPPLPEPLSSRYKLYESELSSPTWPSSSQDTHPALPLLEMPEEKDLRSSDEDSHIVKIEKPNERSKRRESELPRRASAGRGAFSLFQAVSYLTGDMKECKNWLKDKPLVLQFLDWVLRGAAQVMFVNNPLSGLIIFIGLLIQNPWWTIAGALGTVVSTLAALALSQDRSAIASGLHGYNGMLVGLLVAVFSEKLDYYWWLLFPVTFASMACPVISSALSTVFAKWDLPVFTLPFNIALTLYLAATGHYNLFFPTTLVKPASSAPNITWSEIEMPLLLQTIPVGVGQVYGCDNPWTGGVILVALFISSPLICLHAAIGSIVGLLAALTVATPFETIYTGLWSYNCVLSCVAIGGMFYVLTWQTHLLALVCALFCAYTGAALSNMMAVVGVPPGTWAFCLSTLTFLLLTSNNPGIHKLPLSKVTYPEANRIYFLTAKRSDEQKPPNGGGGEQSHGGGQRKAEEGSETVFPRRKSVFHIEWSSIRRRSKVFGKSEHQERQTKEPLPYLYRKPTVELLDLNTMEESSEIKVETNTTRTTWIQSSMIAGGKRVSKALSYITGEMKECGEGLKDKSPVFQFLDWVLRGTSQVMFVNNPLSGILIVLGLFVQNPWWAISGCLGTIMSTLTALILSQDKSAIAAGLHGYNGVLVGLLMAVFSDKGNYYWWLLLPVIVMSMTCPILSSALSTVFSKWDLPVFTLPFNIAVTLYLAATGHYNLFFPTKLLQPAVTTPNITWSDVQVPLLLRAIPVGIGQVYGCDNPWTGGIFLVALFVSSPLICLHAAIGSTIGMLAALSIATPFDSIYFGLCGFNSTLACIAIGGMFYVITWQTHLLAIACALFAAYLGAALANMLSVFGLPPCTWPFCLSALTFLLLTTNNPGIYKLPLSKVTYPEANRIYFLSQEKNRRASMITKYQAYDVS

[6] = biological target: T2, rat UT-A1; test: UT-A1 inhibition assay; assay type: cell-based; conditions: for IC50: UT-A1 IC50, MDCK cells expressing rat UT-A1, YFP and AQP1, 20 min incubation; for Selectivity for UT-A1 vs. UT-B inhibition: comparison of IC50 values for UT-A1 and UT-B
[7] = biological target: T2, rat UT-A1; test: Functional studies of UT-A1 inhibition; assay type: cell-based
Outline: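 MDCK cells stably co-expressing rat UT-A1, YFP-H148Q/V163S and human AQP1 were plated 24 h before assay. Reversibility: 15 min with 0.2 mM test compound, two PBS washes, then assay. Kinetics: 0.2 mM added at varied times before assay. Urea dependence: concentration-response at 80–1,600 mM urea gradients. Read-out was YFP fluorescence 7 s after urea addition, normalised to negative and positive controls.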

[8] = tested on: MDCK cells; test: Cytotoxicity to MDCK cells; assay type: cell-based, canine; conditions: at solubility limit
[9] = read-out: UT-B IC50, rat erythrocyte lysis assay
[10] = UT-B IC50, rat erythrocyte lysis assay

Molecule	IC50 [3, 9]	UT-A1 inhibition activity (in words) [6]	UT-B inhibition activity (in words) [3]	IC50 [6]	IC50 [3, 10]	Selectivity for UT-A1 vs. UT-B inhibition [6]	also measured
CNC(=S)NC [Compound 1, N, N′-dimethylthiourea]	3900 ± 600 µM	–	–	–	–	–	Diuretic action [1]: reduce urinary osmolality in rats and produce a salt-sparing diuresis; Water solubility [2]: 7900 mM; Solubility in saline ([2]; saline): > 50 mg/mL; IC50 [4]: 2000 to 3000 µM; IC50 [5]: 2000 to 3000 µM
NC(N)=S [Compound 2]	> 25000 µM	significant loss of UT-A1 and UT-B inhibition activity	significant loss of UT-A1 and UT-B inhibition activity	–	–	–	–
CNC(=O)NC [Compound 3, dimethylurea]	14000 ± 2000 µM	loss of activity	loss of activity	–	–	–	–
CN(C)C(=S)N(C)C [Compound 5, Tetramethylthiourea]	–	inactive	inactive	> 25000 µM	> 25000 µM	–	–
NC(=S)Nc1ccccc1 [Compound 9, phenylthiourea]	–	potencies comparable to DMTU	potencies comparable to DMTU	8800 ± 300 µM	14000 ± 1000 µM	–	–
NC(=S)Nc1ccc([N+](=O)[O-])cc1 [Compound 18, 4-nitrophenylthiourea]	–	–	–	1300 ± 300 µM	10000 ± 1000 µM	UT-A1 selective	–
NC(=S)Nc1ccc(Cl)c(Cl)c1 [Compound 21, 3,4-dichlorophenylthiourea]	–	–	–	1500 ± 400 µM	400 ± 100 µM	–	–
NC(=S)c1ccncc1 [Compound 26, thioisonicotinamide]	2800 ± 500 µM	–	–	–	–	selective for UT-B over UT-A1	–
NC(=S)c1cccnc1 [Compound 27, thionicotinamide]	–	–	–	> 25000 µM	10000 ± 2000 µM	–	–
NC(=S)Nc1cccc([N+](=O)[O-])c1 [Compound 32, 3-nitrophenylthiourea]	–	–	–	~200 µM and 200 µM	~200 µM and 200 µM	non-selective	IC50 improvement relative to 18 [6]: ~6 fold; solubility ([2]; water): 0.64 mM (≈ 126 µg/mL); Kinetics of UT-A1 inhibition ([7]; 0.2 mM added at different times prior to assay): very rapid; Reversibility of UT-A1 inhibition ([7]; 0.2 mM, 15 min incubation, washed twice): fully reversible; Inhibition mechanism from urea concentration-dependence of IC50 ([7]; urea gradients 80 to 1,600 mM): competitive inhibition mechanism; Cytotoxicity to MDCK cells [8]: no cytotoxicity
NC(=S)c1ccncc1 [thioisonicotinamide]	2800 µM	–	–	–	–	UT-B selective	–
cyclohexylthiourea [Compound 12]	5200 ± 600 µM	potencies comparable to DMTU	potencies comparable to DMTU	–	–	–	–
